# Most compounds without a hit are left out; they make up all but 2.1% or so of the library.
# GRK2 aptamer HTS = blocks RNA aptamer binding to human GRK2; P25098; bead flow cytometry, FAM-aptamer displacement from GRK2; inhibition of aptamer binding, % at 10 µM; 330,000 tested, 0.59% active;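 active = inhibition of aptamer binding above 40%, roughly 3 SD of noise, on plates passing a quality check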;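 also: median bead fluorescence of bound FAM aptamer so fluorescent compounds give negative values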
# Scp-1 inhibitor = blocks human Scp-1 phosphatase activity; 340,000 tested, 0.88% active; Q9GZU7; AID 493091; inhibition, % at 20 µM; Recombinant Scp1, phosphopeptide, malachite green phosphate absorbance;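 active = inhibition above about 50% at 20 µM, limit read from the data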
#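 Incubation: 45 min enzyme reaction at room temperature / System: truncated SCP-1 phosphatase (76-261aa) / Reagent: Phospho 17-mer peptide substrate / Buffer or medium: Acidic Tris acetate buffer with magnesium and detergent / Signal: absorbance at 630 nm / Doses: one concentration, 20 µM, with 1.0% DMSO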
# SUMO1-SIM PPI = SUMO1-SIM interaction modulation; P63165; inhibition, % at 20 µM; AID 602429; SUMO1 binding to a labelled peptide, TR-FRET, 1 h; 360,000 tested, 0.33% active; in the data active = inhibition above about 37%
# LMPTP inh = LMPTP (human) inhibition; AID 651560; 360,000 tested, 0.22% active; inhibition, % at 20 µM; recombinant LMPTP-A, OMFP fluorogenic substrate, fluorescence intensity; P24666;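 active = compounds that cut the enzyme signal by at least half of the control window in the single-dose screen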
#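 Test system: LMPTP-A phosphatase enzyme; input: 0.625 nM LMPTP-A final; reagent: OMFP substrate, 400 µM final; compound dosing: 20 µM single dose, 3% DMSO; incubation: 50 min dark incubation at room temperature; measured by: endpoint fluorescence intensity from OMFP dephosphorylation; measure: % inhibition relative to no-enzyme and uninhibited control wells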
# STEP block = inhibitors of human striatal-enriched phosphatase STEP; recombinant STEP, OMFP fluorogenic substrate, fluorescence; 360,000 tested, 0.25% active; P54829; inhibition, % at 20 µM;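 active = inhibition at 20 µM, scaled per plate between control wells, above about 37%, limit read from the data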
#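 System: isolated STEP enzyme; schedule: 20 min enzyme reaction at room temperature, protected from light; medium: Bis-Tris buffer pH 6.0, 2.5 mM DTT, 0.005% Tween 20; signal: fluorescence, 480/540 nm; dosing: single compound dose of 20 µM, 1% DMSO final; also added: OMFP substrate, 25 µM final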
# DNMT1 block = DNMT1 (human) enzyme inhibition; AID 588458; inhibition (reported as % activation of signal), % at 10 µM; P26358; DNMT1 molecular beacon, Hinp1I cleavage, fluorescence; 360,000 tested, 0.83% active; in the data active = inhibition above about 50%
# Hits are given with their value; 0 = inactive; - = not tested or not shown.
SMILES,GRK2 aptamer HTS,Scp-1 inhibitor,SUMO1-SIM PPI,LMPTP inh,STEP block,DNMT1 block
COc1ccc(Br)cc1CN(C)C(=O)c1ccccc1SCC(=O)N1CCCC1,-,0,0,0,0,0
Cn1c(SCC(=O)CC(=O)Nc2ccccc2)nnc1-c1ccc(O)cc1,0,0,0,0,0,0
O=Nc1c(-c2c(O)[nH]c3cc(Br)ccc23)[nH]c2ccccc12,0,0,43.8,0,0,0
O=C(Nc1ccccc1)Nc1nnc(-c2ccccc2)s1,0,0,0,0,0,0
COCCCNC(=O)c1cc2cc(Br)ccc2oc1=O,0,0,0,0,0,0
COC1=CC(=O)c2nc(Cl)ccc2C1=O,-,-,44.9,0,0,85.0
CSc1nnc(C)c(=O)n1COC(=O)c1ccccc1,0,0,0,0,0,0
Cc1nc(-c2ccccc2)sc1-c1nc(-c2ccncc2)ncc1S(=O)(=O)c1ccccc1,0,0,47,0,0,0
O=C(/C=C/c1cc[n+](CC(=O)c2ccc3cccc4c3c2CC4)cc1)c1ccc2cccc3c2c1CC3,94.0,0,131.6,54.4,0,102.3
CO/N=C(/C(=O)N[C@@H]1C(=O)N2C(C(=O)O)=CCS[C@H]12)c1cnc(N)s1,0,-,105.8,0,77.5,97.8
O=C(CCc1ccccc1)NNC(=O)Nc1ccccc1,0,0,0,0,0,0
O=C(N/N=C/c1ccc(-c2ccc(Cl)c(C(=O)O)c2)o1)c1cc2c(ccc3ccccc32)o1,0,88.8,0,0,0,0
CCc1noc(C)c1C(=O)Nc1ccc(F)c(F)c1F,0,0,0,0,0,0
COc1cc(/C=C(\C#N)C(=O)Nc2cccc(C(=O)O)c2)ccc1OCc1ccc(Cl)cc1,0,0,58.8,0,85.5,0
CCC(=O)N1CCC(C)(C(=O)NCc2cccc(OC)c2)C1 (stereo not given),-,-,0,0,0,0
CC(=O)NN1C(=O)/C(=C\c2ccc(O)cc2)SC1=S,79.0,0,0,0,0,0
CCCCCCOc1ccc(N2C(=O)CC(N3CCC(C(=O)OCC)CC3)C2=O)cc1 (stereo not given),0,0,0,0,0,0
O=C1N=c2ccccc2=C1c1sc(Nc2cccc(O)c2)nc1O,0,0,0,0,0,0
COc1ccc(C(=O)NCCc2c[nH]c3ccc(OC)cc23)cc1,0,0,0,0,0,0
COc1cc2c(cc1OC)CN(C(=O)c1sc(-c3cnccn3)nc1C)CC2,0,0,0,0,0,0
CCc1nc2ccc(C(=O)NCc3cccs3)cn2c1N(C)Cc1nccs1,-,-,0,0,0,0
O=C1c2cccc3c(O)ccc(c23)C(=O)N1Cc1ccccc1,0,0,0,0,0,68.2
CCN(CC)CCn1c(=S)[nH]c2cc(C(=O)NCCc3ccc(OC)c(OC)c3)ccc2c1=O,-,-,0,0,0,0
O=c1c2cc(Cl)ccc2nc(-c2ccc(Cl)c(Cl)c2)n1O,0,0,0,54,0,0
COc1cc2sc3ccc(-c4ccc(N(C)C)nc4)cc3c(=O)c2cc1OC,0,0,-,-,-,-
SMILES,GRK2 aptamer HTS,Scp-1 inhibitor,SUMO1-SIM PPI,LMPTP inh,STEP block,DNMT1 block
COc1ccc(/C=C/C(=O)OCC(=O)NC2CCCC2)cc1,0,0,0,0,0,0
COc1cccc(CCC(=O)N2CCC(n3nccc3NC(=O)CC(C)C)CC2)c1,0,0,102,0,0,0
CCS(=O)(=O)c1nc(S(=O)(=O)c2ccc(C)cc2)c(N2CCCCCC2)s1,-,-,0,0,0,0
COc1ccc(C(=O)Nc2nc3cc4c(cc3s2)OCO4)c(OC)c1,0,0,59.6,0,0,0
COc1cc(N(C)C)ccc1C=c1c2ccccc2n2c1cc(-c1ccccc1)[n+]2C,-,0,0,90,0,0
O=C(NN1C(=O)/C(=C/c2ccc(O)c(O)c2)SC1=S)c1ccccc1,0,0,0,0,0,50.3
O=C(Nc1cccc(C(=O)NC2CCCC2)c1)c1ccccc1,0,0,0,0,0,0
Cc1ccc([N+](=O)[O-])cc1-c1ccc(/C=N/NC(=O)c2cc3c(ccc4ccccc43)o2)o1,0,0,0,0,0,0

# Source: PubChem (several laboratories)
